In ChEMBL document CHEMBL3244241, “Synthesis of cephalotaxine esters and correlation of their structures with antitumor activity” (J Med Chem, 1977):
Active and inactive are the calls of the source. The calls are words filed in the database; no cut-off is given here.

Tests used:
P388 [1] = experiment: Antitumor activity against mouse P388 cells allografted in ip dosed DBA/2 mouse administered for 9 days; format: functional, organism-based
In short: (§1)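 P388 lymphocytic leukemia in DBA/2 mice; one intraperitoneal injection per day for 9 days. […] Injection vehicles were water + alcohol, saline + Tween 80, or aqueous 0.5% citric acid. Some tests were duplicated, and 30-day cures were recorded.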

Mus musculus [2] = experiment: Toxicity in DBA/2 mouse allografted with mouse P388 cells at >80 mg/kg/day, ip for 9 days; format: organism-based; conditions: in vivo, 216 h
In short: (§2)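 DBA/2 mice bearing P388 lymphocytic leukemia received one intraperitoneal injection per day for 9 days, given in the vehicle named for each test (water/alcohol-based, saline or saline + Tween 80). Toxicity was noted during dosing alongside survival scoring (T/C, treated versus control mean survival time).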

Mus musculus [3] = experiment: Toxicity in DBA/2 mouse allografted with mouse P388 cells assessed as change in body weight at 20 mg/kg/day, ip for 9 days compound administered through water+alcohol+acetone vehicle; format: organism-based; parameters: route intraperitoneal; conditions: in vivo, 216 h; in short: as §2
Mus musculus [4] = experiment: Toxicity in DBA/2 mouse allografted with mouse P388 cells assessed as change in body weight at 10 mg/kg/day, ip for 9 days compound administered through water+alcohol+acetone vehicle; format: organism-based; parameters: route intraperitoneal; conditions: in vivo, 216 h; in short: as §2
Mus musculus [5] = experiment: Toxicity in DBA/2 mouse allografted with mouse P388 cells assessed as change in body weight at 4.4 mg/kg/day, ip for 9 days compound administered through water+alcohol vehicle; format: organism-based; parameters: route intraperitoneal; conditions: in vivo, 216 h; in short: as §2
Mus musculus [6] = experiment: Toxicity in DBA/2 mouse allografted with mouse P388 cells assessed as change in body weight at 1.9 mg/kg/day, ip for 9 days compound administered through water+alcohol vehicle; format: organism-based; parameters: route intraperitoneal; conditions: in vivo, 216 h; in short: as §2
P388 [7] = experiment: Antitumor activity against mouse P388 cells allografted in DBA/2 mouse assessed as host survival at 80 mg/kg/day, ip for 9 days compound administered through water+alcohol+acetone vehicle relative to control; format: functional; conditions: route intraperitoneal
In short: (§3)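 P388 lymphocytic leukemia in DBA/2 mice. Dosing was one intraperitoneal injection per day for 9 days in the vehicle stated. […] Duplicate tests were run for some doses.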

P388 [8] = experiment: Antitumor activity against mouse P388 cells allografted in DBA/2 mouse assessed as host survival at 40 mg/kg/day, ip for 9 days compound administered through water+alcohol+acetone vehicle relative to control; format: functional; conditions: route intraperitoneal; in short: as §3
P388 [9] = experiment: Antitumor activity against mouse P388 cells allografted in DBA/2 mouse assessed as host survival at 20 mg/kg/day, ip for 9 days compound administered through water+alcohol+acetone vehicle relative to control; format: functional; conditions: route intraperitoneal; in short: as §3
P388 [10] = experiment: Antitumor activity against mouse P388 cells allografted in DBA/2 mouse assessed as host survival at 10 mg/kg/day, ip for 9 days compound administered through water+alcohol+acetone vehicle relative to control; format: functional; conditions: route intraperitoneal; in short: as §3
P388 [11] = experiment: Antitumor activity against mouse P388 cells allografted in DBA/2 mouse assessed as host survival at 4.4 mg/kg/day, ip for 9 days compound administered through water+alcohol vehicle relative to control; format: functional; conditions: route intraperitoneal; in short: as §3
P388 [12] = experiment: Antitumor activity against mouse P388 cells allografted in DBA/2 mouse assessed as host survival at 1.9 mg/kg/day, ip for 9 days compound administered through water+alcohol vehicle relative to control; format: functional; conditions: route intraperitoneal; in short: as §3
Mus musculus [13] = experiment: Toxicity in DBA/2 mouse allografted with mouse P388 cells assessed as change in body weight at 80 mg/kg/day, ip for 9 days compound administered through water+alcohol+acetone vehicle; format: organism-based; parameters: route intraperitoneal; conditions: in vivo, 216 h; in short: as §2
Mus musculus [14] = experiment: Toxicity in DBA/2 mouse allografted with mouse P388 cells assessed as change in body weight at 40 mg/kg/day, ip for 9 days compound administered through water+alcohol+acetone vehicle; format: organism-based; parameters: route intraperitoneal; conditions: in vivo, 216 h; in short: as §2
Mus musculus [15] = experiment: Toxicity in DBA/2 mouse allografted with mouse P388 cells assessed as change in body weight at 4 mg/kg/day, ip for 9 days compound administered through saline vehicle; format: organism-based; parameters: route intraperitoneal; conditions: in vivo, 216 h
Mus musculus [16] = experiment: Toxicity in DBA/2 mouse allografted with mouse P388 cells assessed as change in body weight at 9 mg/kg/day, ip for 9 days compound administered through water+alcohol vehicle; format: organism-based; parameters: route intraperitoneal; conditions: in vivo, 216 h
P388 [17] = experiment: Antitumor activity against mouse P388 cells allografted in DBA/2 mouse assessed as host survival at 4 mg/kg/day, ip for 9 days compound administered through saline vehicle relative to control; format: functional; conditions: route intraperitoneal; in short: as §3
P388 [18] = experiment: Antitumor activity against mouse P388 cells allografted in DBA/2 mouse assessed as host survival at 9 mg/kg/day, ip for 9 days compound administered through water+alcohol vehicle relative to control; format: functional; conditions: route intraperitoneal; in short: as §3
P388 [19] = experiment: Antitumor activity against mouse P388 cells allografted in DBA/2 mouse assessed as host survival at 20 mg/kg/day, ip for 9 days compound administered through 0.5% citric acid vehicle; format: functional, organism-based; in short: as §1
P388 [20] = experiment: Antitumor activity against mouse P388 cells allografted in DBA/2 mouse assessed as host survival at 20 mg/kg/day, ip for 9 days compound administered through water+alcohol vehicle relative to control; format: functional; conditions: route intraperitoneal; in short: as §3
P388 [21] = experiment: Antitumor activity against mouse P388 cells allografted in DBA/2 mouse assessed as host survival at 13 mg/kg/day, ip for 9 days compound administered through water+alcohol vehicle relative to control; format: functional; conditions: route intraperitoneal; in short: as §3
P388 [22] = experiment: Antitumor activity against mouse P388 cells allografted in DBA/2 mouse assessed as host survival at 20 mg/kg/day, ip for 9 days compound administered through saline+Tween 80 vehicle relative to control; format: functional; conditions: route intraperitoneal; in short: as §3
Mus musculus [23] = experiment: Toxicity in DBA/2 mouse allografted with mouse P388 cells assessed as change in body weight at 20 mg/kg/day, ip for 9 days compound administered through water+alcohol vehicle; format: organism-based; parameters: route intraperitoneal; conditions: in vivo, 216 h; in short: as §2
Mus musculus [24] = experiment: Toxicity in DBA/2 mouse allografted with mouse P388 cells assessed as change in body weight at 13 mg/kg/day, ip for 9 days compound administered through water+alcohol vehicle; format: organism-based; parameters: route intraperitoneal; conditions: in vivo, 216 h; in short: as §2
Mus musculus [25] = experiment: Toxicity in DBA/2 mouse allografted with mouse P388 cells assessed as change in body weight at 20 mg/kg/day, ip for 9 days compound administered through saline+Tween 80 vehicle; format: organism-based; parameters: route intraperitoneal; conditions: in vivo, 216 h; in short: as §2

For COC1=C[C@]23CCCN2CCc2cc4c(cc2[C@@H]3[C@@H]1OC(=O)[C@@H](O)c1ccccc1)OCO4, the Activity (P388 [1]) was “inactive” and the Activity (Mus musculus [2]) was “Toxic”.

Work on COC(=O)/C=C/C(=O)O[C@@H]1C(OC)=C[C@]23CCCN2CCc2cc4c(cc2[C@H]13)OCO4 yielded an Activity (Mus musculus [3]) of -1 g, an Activity (Mus musculus [4]) of -1.2 g and an Activity (Mus musculus [5]) of -1.5 g. It also gave an Activity (Mus musculus [6]) of 0.5 g, a T/C (P388 [7]) of 145% and a T/C (P388 [8]) of 134%. For the same compound, the T/C (P388 [9]) was 125%, the T/C (P388 [10]) was 136% and the T/C (P388 [11]) was 147%. For the same compound, the T/C (P388 [12]) was 134%, the Activity (Mus musculus [13]) was -0.7 g and the Activity (Mus musculus [14]) was -0.9 g.

In the case of COC(=O)/C=C/C=C/C(=O)O[C@@H]1C(OC)=C[C@]23CCCN2CCc2cc4c(cc2[C@H]13)OCO4, the Activity (P388 [1]) is reported as “inactive”.

COC(=O)C[C@@](O)(CCC(C)C)C(=O)O[C@@H]1C(OC)=C[C@]23CCCN2CCc2cc4c(cc2[C@H]13)OCO4 gave an Activity (Mus musculus [15]) of 0.5 g, an Activity (Mus musculus [16]) of -2.2 g and a T/C (P388 [17]) of 150%. The T/C (P388 [18]) was 131%.

With CCC(C)(OC(=O)OCC(Cl)(Cl)Cl)C(=O)O[C@@H]1C(OC)=C[C@]23CCCN2CCc2cc4c(cc2[C@H]13)OCO4 (some centres undefined) the Activity (P388 [1]) was “inactive”.

With COC1=C[C@]23CCCN2CCc2cc4c(cc2[C@@H]3[C@@H]1OC(=O)OCc1ccccc1)OCO4 the Activity (P388 [1]) was “inactive”.

CCOC(=O)C(=O)O[C@@H]1C(OC)=C[C@]23CCCN2CCc2cc4c(cc2[C@H]13)OCO4 was tested, and the Activity (P388 [19]) was “inactive”, the T/C (P388 [20]) was 135% and the T/C (P388 [21]) was 154%. It also gave a T/C (P388 [22]) of 129%, an Activity (Mus musculus [23]) of -0.2 g and an Activity (Mus musculus [24]) of -0.8 g. The Activity (Mus musculus [25]) was -0.1 g.

With COC(=O)/C=C(\C)C(=O)O[C@@H]1C(OC)=C[C@]23CCCN2CCc2cc4c(cc2[C@H]13)OCO4 the Activity (P388 [1]) was “inactive”.
